The record followed here is ChEMBL document CHEMBL5107964, “Development of 2-deoxystreptamine-nucleobase conjugates for the inhibition of oncogenic miRNA production” (RSC Med Chem, 2022).

The source made the active and inactive calls. The calls are words filed in the database; no cut-off is given here.

Test [1] in a line: Binding affinity to 5'FAM-labeled Precursor microRNA-148a (unknown origin) incubated for 4 hrs by fluorescence-based assay. The procedure, abridged:
(§1)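 Each 5'-FAM-labelled pre-miRNA (10 nM) was folded in 20 mM Tris-HCl pH 7.4, 12 mM NaCl, 1 mM DTT by heating at 90°C for 2 min, holding at 4°C for 10 min and returning to room temperature over 15 min. Ligand was added in 15 dilutions (0.030 nM–0.5 mM). Fluorescence (ex 485, em 535 nm) was read after 4 h. Runs were in duplicate, repeated at least three times, and KD came from a 1:1 binding model.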

Test [2] is described as follows: Binding affinity to 5'FAM-labeled Precursor microRNA-18a (unknown origin) incubated for 4 hrs by fluorescence-based assay. The procedure, abridged: as §1
Test [3] in a line: Selectivity ratio of Kd for binding affinity to 5'FAM-labeled Precursor microRNA-372 (unknown origin) in presence of DNA to Kd for binding affinity to 5'FAM-labeled Precursor microRNA-372 (unknown origin).
A short description of test [4]: Binding affinity to 5'FAM-labeled Precursor microRNA-372 (unknown origin) assessed as dissociation constant incubated for 4 hrs in presence of tRNA by fluorescence-based assay. The procedure, abridged:
(§2)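 KD was measured with 10 nM folded 5'-FAM-pre-miR-372 in 20 mM Tris-HCl pH 7.4, 12 mM NaCl, 1 mM DTT, with 100 eq. competitor added to the RNA. Competitor was tRNA or duplex DNA from two 15-mer strands annealed at 90°C for 5 min then slowly cooled. Ligand was added in 15 dilutions (0.030 nM–0.5 mM) and fluorescence (ex 485, em 535 nm) read after 4 h. A 1:1 model was fitted.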

The nature of test [5]: Inhibition of 5'FAM-labeled and 3'DAB-labeled Precursor microRNA-18a (unknown origin) assessed as inhibition of Dicer-induced pre-miR-18a cleavage by measuring fluorescence incubated for 4 hrs in presence of human recombinant Dicer by FRET Dicer assay. The procedure, abridged:
(§3)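 The pre-miRNA beacon (50 nM; 5'-FAM, 3'-dabcyl) in 20 mM Tris-HCl pH 7.4, 12 mM NaCl, 1 mM DTT was preincubated with inhibitor (12 dilutions) for 30 min at room temperature. Human recombinant Dicer was then added. After 4 h at 37°C the fluorescence increase (ex 485, em 535 nm) was read. Assays were in duplicate, repeated three times, and IC50 was obtained by nonlinear regression.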

Test [6] in a line: Inhibition of 5'FAM-labeled and 3'DAB-labeled Precursor microRNA-372 (unknown origin) assessed as inhibition of Dicer-induced pre-miR-372 cleavage by measuring fluorescence incubated for 4 hrs in presence of human recombinant Dicer by FRET Dicer assay. The procedure, abridged: as §3
The nature of test [7]: Selectivity ratio of Kd for binding affinity to 5'FAM-labeled Precursor microRNA-372 (unknown origin) in presence of tRNA to Kd for binding affinity to 5'FAM-labeled Precursor microRNA-372 (unknown origin).
Test [8] in a line: Inhibition of 5'FAM-labeled and 3'DAB-labeled Precursor microRNA-148a (unknown origin) assessed as inhibition of Dicer-induced pre-miR-148a cleavage by measuring fluorescence incubated for 4 hrs in presence of human recombinant Dicer by FRET Dicer assay. Summed up:
as §3

Test [9] can be described thus: Binding affinity to 5'FAM-labeled Precursor microRNA-372 (unknown origin) assessed as dissociation constant incubated for 4 hrs by fluorescence-based assay. Summed up: as §1
Test [10] can be described thus: Binding affinity to 5'FAM-labeled Precursor microRNA-372 (unknown origin) assessed as dissociation constant incubated for 4 hrs in presence of DNA by fluorescence-based assay. The procedure, abridged: as §2
Test [11] can be described thus: Inhibition of Precursor microRNA-372 in human HEK293 cell lysate assessed as inhibition of Dicer-induced pre-miR-372 maturation by measuring fluorescence incubated for 4 hrs by FRET Dicer assay. The class given is subcellular. The procedure, abridged: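 The FRET cleavage assay used 50 nM pre-miR-372 beacon (5'-FAM, 3'-dabcyl), with HEK293 whole-cell lysate in place of recombinant enzyme. Inhibitor was preincubated with the beacon for 30 min at room temperature. After 4 h at 37°C the fluorescence rise (ex 485, em 535 nm) was measured. IC50 was obtained by nonlinear regression.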

As for `N[C@@H]1C[C@H](N)[C@@H](OCCn2cc(CCC(=O)NCC(=O)Nc3nc(-c4ccccc4)cs3)nn2)[C@H](O)[C@H]1O`, the outcome in [1] and in test [2] was Active. Also, the values for the Selectivity ratio in [3] and in test [7] were 2.1 and 1.7, respectively. Also, the Kd (in general, the free concentration of one partner at which half of the binding sites on the other are occupied at equilibrium, for simple one-to-one binding) in [4] was 8.56 µM; in test [9], 5.13 µM; in test [10], 11 µM. Also, the IC50 – broadly, the concentration that gives 50% inhibition – in test [5] is 89.5 µM; in test [6], 74.9 µM; in test [8] it was 85.3 µM.
Take `N[C@@H]1C[C@H](N)[C@@H](OCCn2cc(Cn3ccc(O)nc3=O)nn2)[C@H](O)[C@H]1O`: the dissociation constant (Kd) in [4] is above 1000 µM; in test [9] it was 17.1 µM; in test [10], above 1000 µM.
`CCCCNC(=O)Nc1cccc(-c2cn(Cc3cn(C[C@H]4O[C@@H](O[C@@H]5[C@@H](O)[C@H](N)C[C@H](N)[C@H]5O[C@H]5O[C@H](CN)[C@@H](O)[C@H](O)[C@H]5N)[C@H](O)[C@@H]4O[C@H]4O[C@@H](CN)[C@@H](O)[C@H](O)[C@H]4N)nn3)cn2)c1`: the Selectivity ratio in test [3] came to 1.5; in [7], 1.1. Moreover, the values for the dissociation constant (Kd) in test [4], in [9] and in test [10] were 0.0164 µM, 0.0461 µM and 0.0222 µM, respectively. Also, the IC50 in [6] came out at 25.6 µM.
On to `CCCCNC(=O)Nc1cccc(-c2cn(Cc3cn(CCO[C@H]4[C@H](O)[C@@H](O)[C@H](N)C[C@@H]4N)nn3)cn2)c1`, for which the Selectivity ratio in [3] amounted to 1.3; in test [7] it was 2.2. Moreover, the dissociation constant (Kd) in test [4] was determined as 3.65 µM; in [9] it was 1.62 µM; in [10] it was 2.11 µM. Besides, the IC50 in test [6] amounted to 72.4 µM.
With `Nc1ccn(Cc2cn(CCO[C@H]3[C@H](O)[C@@H](O)[C@H](N)C[C@@H]3N)nn2)c(=O)n1`, the equilibrium dissociation constant (Kd) is above 1000 µM in [4], 101 µM in [9] and above 1000 µM in test [10].
As to `N[C@@H]1C[C@H](N)[C@@H](OCCn2cc(Cn3cnc(-c4cccc(NC(=O)c5ccccc5)c4)c3)nn2)[C@H](O)[C@H]1O`, the result in test [1] and in [2] was Active. Besides, the Kd in test [4] turned out to be 2.64 µM; in [9], 0.627 µM; in test [10], 2.96 µM. The half-maximal inhibitory concentration (IC50) in test [6] was 12.6 µM; in test [11] it was 29.5 µM.
As to `N[C@@H]1C[C@H](N)[C@@H](O)[C@H](O)[C@H]1O`, the Kd in [9] was above 1000 µM.
Consider `Nc1cccc(-c2cn(Cc3cn(CCO[C@H]4[C@H](O)[C@@H](O)[C@H](N)C[C@@H]4N)nn3)cn2)c1`, for which the outcome in test [1] and in test [2] was Active. Besides, the values for the Selectivity ratio in test [3] and in test [7] were 1.2 and 1.1, respectively. Also, the values for the dissociation constant Kd in test [4], in test [9] and in test [10] were 3.92 µM, 3.53 µM and 4.27 µM, respectively. Besides, the IC50 was 20.3 µM in test [5], 81.1 µM in test [6], above 500 µM in test [11] and 18.2 µM in test [8].
With `NC[C@@H]1O[C@H](O[C@H]2[C@@H](O)[C@H](O[C@@H]3[C@@H](O)[C@H](N)C[C@H](N)[C@H]3O[C@H]3O[C@H](CN)[C@@H](O)[C@H](O)[C@H]3N)O[C@@H]2Cn2cc(Cn3cnc(-c4cccc(NC(=O)c5ccccc5)c4)c3)nn2)[C@H](N)[C@@H](O)[C@@H]1O`, the results for the Selectivity ratio in test [3] and in [7] were 1.3 and 1.1, respectively. Also, the dissociation constant (Kd) in test [4] came to 0.0208 µM; in test [9] it was 0.0189 µM; in [10] it was 0.0244 µM. Besides, the IC50 in test [6] came out at 8.3 µM; in test [11] it was 20.4 µM.
Regarding `Nc1ncnc2c1ncn2Cc1cn(CCO[C@H]2[C@H](O)[C@@H](O)[C@H](N)C[C@@H]2N)nn1`, the Selectivity ratio in test [3] was 4.2. Also, the results for the Kd in test [4], in test [9] and in [10] were above 1000 µM, 11.1 µM and 47.1 µM, respectively.
Consider `N[C@@H]1C[C@H](N)[C@@H](OCCn2cc(Cn3cnc(-c4cccc(NC(=O)c5ccc6ccccc6c5)c4)c3)nn2)[C@H](O)[C@H]1O`, for which the result in test [1] and in test [2] was Active. Further, the Selectivity ratio in test [3] and in test [7] was 1.3 throughout. For the same molecule, the Kd came out at 8.51 µM in test [4], 6.78 µM in [9] and 9.02 µM in test [10]. For the same molecule, the IC50 in test [5] was 177 µM; in test [6] it was above 100 µM; in test [8] it was above 500 µM.
